Values after ≈ are worked out from the molar mass of the structure shown.
Legend:
Escherichia coli [1] = assay: In vitro antibacterial activity was tested for Escherichia coli H560; type: functional
Outline: (§1)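 Microtitration (microdilution) MIC determination in μg/mL against a panel of Gram-positive, Gram-negative and anaerobic organisms. Values come from duplicate or triplicate experiments and are stated accurate to ±50%.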

Escherichia coli [2] = assay: In vitro antibacterial activity was tested for Escherichia coli Vogel; type: functional; outline: as §1
Enterobacter cloacae = assay: In vitro antibacterial activity was tested for Enterobacter cloacae HA2646; type: functional
Klebsiella pneumoniae = assay: In vitro antibacterial activity was tested for Klebsiella pneumoniae MGH-2; type: functional; outline: as §1
Providencia rettgeri = assay: In vitro antibacterial activity was tested for Providencia rettgeri H1771; type: functional; outline: as §1
Pseudomonas aeruginosa = assay: In vitro antibacterial activity was tested for Pseudomonas aeruginosa UI-18; type: functional; outline: as §1
Staphylococcus aureus [3] = assay: In vitro antibacterial activity was tested for Staphylococcus aureus H228; type: functional; outline: as §1
Staphylococcus aureus [4] = assay: In vitro antibacterial activity was tested for Staphylococcus aureus UC-76; type: functional; outline: as §1
Streptococcus pneumoniae = assay: In vitro antibacterial activity was tested for Streptococcus pneumoniae SV-1; type: functional; outline: as §1
V79 [5] = assay: (§2) Clonogenic cytotoxicity against Chinese hamster V-79 cells; type: functional; settings: Cricetulus griseus
Outline: (§3)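 Chinese hamster V-79 cells grown overnight, then exposed to drug 3 h at 37 °C; drug medium replaced with fresh medium, cells incubated 5 days and scored for colony formation. IC50 (μg/mL) taken as concentration inhibiting colony formation by 50% versus control.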

Streptococcus pyogenes = assay: In vitro antibacterial activity was tested for Streptococcus pyogenes C203; type: functional; outline: as §1
Enterococcus faecalis = assay: In vitro antibacterial activity was tested for Streptococcus faecalis MGH-2; type: functional; outline: as §1
Bacteroides fragilis = assay: In vitro antibacterial activity against Bacteroides fragilis BFA; type: functional; outline: as §1
Clostridioides difficile [6] = assay: (§4) In vitro antibacterial activity was tested for Clostridium diff CD1-1; type: functional
Clostridium perfringens = assay: In vitro antibacterial activity against Clostridium perfringens CP 3-1; type: functional
[7] = tested on: Peptoniphilus asaccharolyticus; assay: In vitro antibacterial activity was tested for Pepto asac PA 3-1; type: functional; outline: as §1
V79 [8] = assay: as §2; type: functional, cell-based; settings: Cricetulus griseus; outline: as §3
Cutibacterium acnes = assay: In vitro antibacterial activity was tested for Propion acnes PA5-1; type: functional; outline: as §1
Clostridioides difficile [9] = assay: as §4; type: functional; outline: as §1; remark: listed apart in the source
Mus musculus [10] = species: Mus musculus; assay: (§5) Phototoxic skin reaction in depilated female CD-1 mice; type: toxicity, organism-based; settings: in vivo
Outline: (§6)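 Female CD-1 mice, depilated, given a single oral or subcutaneous dose. UVA (320–400 nm) exposure for 3 h, starting 1 h post-dose. Initial doses were 30, 100 and 300 mg/kg. PTD50 (dose giving phototoxic skin reaction in 50% of mice) derived by probit method. First day of positive reaction and no-effect dose taken from raw data.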

Mus musculus [11] = species: Mus musculus; assay: as §5; type: functional; outline: as §6
Mus musculus [12] = species: Mus musculus; assay: phototoxic skin reaction in depilated female CD-1 mice; type: functional
Outline: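 Depilated female CD-1 mice given a single oral or subcutaneous dose; UVA (320–400 nm) exposure for 3 h starting 1 h post-dose. Initial doses 30, 100 and 300 mg/kg. PTD50 (dose giving phototoxic skin reaction in 50% of mice) calculated by probit method; first day of positive reaction and no-effect dose also taken from raw data.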

| Compound | MIC (Escherichia coli [1]) [µg/mL] | MIC (Escherichia coli [2]) [µg/mL] | MIC (Enterobacter cloacae) [µg/mL] | MIC (Klebsiella pneumoniae) [µg/mL] | MIC (Providencia rettgeri) [µg/mL] | MIC (Pseudomonas aeruginosa) [µg/mL] | MIC (Staphylococcus aureus [3]) [µg/mL] | MIC (Staphylococcus aureus [4]) [µg/mL] | MIC (Streptococcus pneumoniae) [µg/mL] | MIC (Streptococcus pyogenes) [µg/mL] | MIC (Enterococcus faecalis) [µg/mL] | MIC (Bacteroides fragilis) [µg/mL] | MIC (Clostridioides difficile [6]) [µg/mL] | MIC (Clostridium perfringens) [µg/mL] | MIC [7] [µg/mL] | IC50 (V79 [8]) [µg/mL] | MIC (Cutibacterium acnes) [µg/mL] | PTD50 (Mus musculus [10]) [mg] | No effect dose (Mus musculus [11]) [mg] | further results |
| --- | --- | --- | --- | --- | --- | --- | --- | --- | --- | --- | --- | --- | --- | --- | --- | --- | --- | --- | --- | --- |
| COc1c(N2CCCC(CN)C2)c(F)cc2c(=O)c(C(=O)O)cn(C3CC3)c12 (centres undefined) | 0.1 (≈ 0.257 µM) | 0.2 (≈ 0.514 µM) | 0.2 (≈ 0.514 µM) | 0.4 (≈ 1.03 µM) | 0.8 (≈ 2.05 µM) | 3.1 (≈ 7.96 µM) | 0.05 (≈ 0.128 µM) | 0.006 (≈ 0.0154 µM) | 0.006 (≈ 0.0154 µM) | 0.006 (≈ 0.0154 µM) | 0.05 (≈ 0.128 µM) |  |  |  |  |  |  |  |  | MIC (V79 [5]): 22 µg/mL (≈ 56.5 µM) |
| COc1c(N2CCNC(C)C2)c(F)cc2c(=O)c(C(=O)O)cn(C3CC3)c12 (centres undefined) [GATIFLOXACIN] | 0.05 (≈ 0.133 µM) | 0.05 (≈ 0.133 µM) | 0.05 (≈ 0.133 µM) | 0.1 (≈ 0.266 µM) | 0.2 (≈ 0.533 µM) | 0.8 (≈ 2.13 µM) | 0.2 (≈ 0.533 µM) | 0.05 (≈ 0.133 µM) | 0.1 (≈ 0.266 µM) | 0.1 (≈ 0.266 µM) | 0.2 (≈ 0.533 µM) | 0.4 (≈ 1.07 µM) | 1.6 (≈ 4.26 µM) | 0.4 (≈ 1.07 µM) | 0.8 (≈ 2.13 µM) | 85 (≈ 226 µM) | 0.4 (≈ 1.07 µM) |  |  |  |
| NCC1CCCN(c2c(F)cc3c(=O)c(C(=O)O)cn(C4CC4)c3c2F)C1 (centres undefined) | 0.05 (≈ 0.132 µM) | 0.05 (≈ 0.132 µM) | 0.05 (≈ 0.132 µM) | 0.2 (≈ 0.53 µM) | 0.2 (≈ 0.53 µM) | 0.4 (≈ 1.06 µM) | 0.1 (≈ 0.265 µM) | 0.2 (≈ 0.53 µM) | 0.013 (≈ 0.0344 µM) | 0.013 (≈ 0.0344 µM) | 0.05 (≈ 0.132 µM) | 1.6 (≈ 4.24 µM) | 0.8 (≈ 2.12 µM) | 0.2 (≈ 0.53 µM) | 0.4 (≈ 1.06 µM) | 43 (≈ 114 µM) | 0.8 (≈ 2.12 µM) |  |  |  |
| NC1CCN(c2c(F)cc3c(=O)c(C(=O)O)cn(C4CC4)c3c2F)C1 (centres undefined) | 0.006 (≈ 0.0172 µM) | 0.013 (≈ 0.0372 µM) | 0.025 (≈ 0.0716 µM) | 0.025 (≈ 0.0716 µM) | 0.05 (≈ 0.143 µM) | 0.1 (≈ 0.286 µM) | 0.05 (≈ 0.143 µM) | 0.025 (≈ 0.0716 µM) | 0.05 (≈ 0.143 µM) | 0.05 (≈ 0.143 µM) | 0.05 (≈ 0.143 µM) | 0.2 (≈ 0.573 µM) |  | 0.05 (≈ 0.143 µM) | 0.4 (≈ 1.15 µM) |  | 0.2 (≈ 0.573 µM) | 7.5 | 3 | MIC (Clostridioides difficile [9]): 0.4 µg/mL (≈ 1.15 µM) |
| NCC1CCCN(c2cc3c(cc2F)c(=O)c(C(=O)O)cn3C2CC2)C1 (centres undefined) | 0.4 (≈ 1.11 µM) | 0.4 (≈ 1.11 µM) | 0.4 (≈ 1.11 µM) | 0.8 (≈ 2.23 µM) | 1.6 (≈ 4.45 µM) | 3.1 (≈ 8.63 µM) | 0.8 (≈ 2.23 µM) | 0.1 (≈ 0.278 µM) | 0.1 (≈ 0.278 µM) | 0.05 (≈ 0.139 µM) | 0.2 (≈ 0.556 µM) |  |  |  |  | 220 (≈ 612 µM) |  |  |  |  |
| NCC1CCCN(c2nc3c(cc2F)c(=O)c(C(=O)O)cn3C2CC2)C1 (centres undefined) | 0.4 (≈ 1.11 µM) | 0.4 (≈ 1.11 µM) | 0.4 (≈ 1.11 µM) | 0.8 (≈ 2.22 µM) | 1.6 (≈ 4.44 µM) | 6.3 (≈ 17.5 µM) | 1.6 (≈ 4.44 µM) | 0.2 (≈ 0.555 µM) | 0.2 (≈ 0.555 µM) | 0.2 (≈ 0.555 µM) | 0.4 (≈ 1.11 µM) |  |  |  |  | 290 (≈ 805 µM) |  |  |  |  |
| NCC1CCCN(c2c(F)cc3c(=O)c(C(=O)O)cn(C4CC4)c3c2Cl)C1 (centres undefined) | 0.05 (≈ 0.127 µM) | 0.1 (≈ 0.254 µM) | 0.2 (≈ 0.508 µM) | 0.2 (≈ 0.508 µM) | 0.2 (≈ 0.508 µM) | 1.6 (≈ 4.06 µM) | 0.025 (≈ 0.0635 µM) | 0.003 (≈ 0.00762 µM) | 0.003 (≈ 0.00762 µM) | 0.003 (≈ 0.00762 µM) | 0.05 (≈ 0.127 µM) |  |  |  |  | 17 (≈ 43.2 µM) |  |  |  |  |
| NC1CCN(c2nc3c(cc2F)c(=O)c(C(=O)O)cn3C2CC2)C1 (centres undefined) |  |  |  |  |  |  |  |  |  |  |  | 1.6 (≈ 4.81 µM) | 6.3 (≈ 19 µM) | 0.1 (≈ 0.301 µM) | 0.8 (≈ 2.41 µM) |  | 0.2 (≈ 0.602 µM) | > 100 |  | Photoxic reaction (Mus musculus [12]): 100 mg; MIC (V79 [5]): 98 µg/mL (≈ 295 µM) |
| COc1c(N2CCC(N)C2)c(F)cc2c(=O)c(C(=O)O)cn(C3CC3)c12 (centres undefined) | 0.013 (≈ 0.036 µM) | 0.025 (≈ 0.0692 µM) | 0.025 (≈ 0.0692 µM) | 0.05 (≈ 0.138 µM) | 0.1 (≈ 0.277 µM) | 0.4 (≈ 1.11 µM) | 0.05 (≈ 0.138 µM) | 0.013 (≈ 0.036 µM) | 0.025 (≈ 0.0692 µM) | 0.025 (≈ 0.0692 µM) | 0.05 (≈ 0.138 µM) | 0.2 (≈ 0.553 µM) | 0.4 (≈ 1.11 µM) | 0.1 (≈ 0.277 µM) | 0.8 (≈ 2.21 µM) |  | 0.4 (≈ 1.11 µM) | > 100 | 100 |  |
| C[C@@H]1CN(c2c(F)c(N)c3c(=O)c(C(=O)O)cn(C4CC4)c3c2F)C[C@H](C)N1 [SPARFLOXACIN] |  |  |  |  |  |  |  |  |  |  |  | 1.6 (≈ 4.08 µM) | 6.3 (≈ 16.1 µM) | 0.2 (≈ 0.51 µM) | 0.4 (≈ 1.02 µM) | 370 (≈ 943 µM) | 0.4 (≈ 1.02 µM) | 28 | 18 |  |
| NC1CCN(c2c(F)cc3c(=O)c(C(=O)O)cn(C4CC4)c3c2Cl)C1 (centres undefined) [CLINAFLOXACIN] | 0.006 (≈ 0.0164 µM) | 0.013 (≈ 0.0355 µM) | 0.025 (≈ 0.0683 µM) | 0.025 (≈ 0.0683 µM) | 0.025 (≈ 0.0683 µM) | 0.05 (≈ 0.137 µM) | 0.05 (≈ 0.137 µM) | 0.013 (≈ 0.0355 µM) | 0.05 (≈ 0.137 µM) | 0.05 (≈ 0.137 µM) | 0.05 (≈ 0.137 µM) | 0.1 (≈ 0.273 µM) | 0.4 (≈ 1.09 µM) | 0.1 (≈ 0.273 µM) | 0.4 (≈ 1.09 µM) |  | 0.2 (≈ 0.547 µM) | 23 | 18 |  |
| NCC1CCCN(c2c(F)c(N)c3c(=O)c(C(=O)O)cn(C4CC4)c3c2F)C1 (centres undefined) | 0.025 (≈ 0.0637 µM) | 0.05 (≈ 0.127 µM) | 0.05 (≈ 0.127 µM) | 0.1 (≈ 0.255 µM) | 0.2 (≈ 0.51 µM) | 0.8 (≈ 2.04 µM) | 0.025 (≈ 0.0637 µM) | 0.003 (≈ 0.00765 µM) | 0.003 (≈ 0.00765 µM) | 0.13 (≈ 0.331 µM) | 0.013 (≈ 0.0331 µM) |  |  |  |  | 38 (≈ 96.8 µM) |  |  |  |  |
| C[C@@H]1CN(c2cc3c(cc2F)c(=O)c(C(=O)O)cn3C2CC2)C[C@H](C)N1 |  |  |  |  |  |  |  |  |  |  |  | 1.6 (≈ 4.45 µM) | 6.3 (≈ 17.5 µM) | 0.2 (≈ 0.556 µM) | 0.4 (≈ 1.11 µM) | > 500 | 0.8 (≈ 2.23 µM) | < 100 |  |  |
| COc1c(N2CC(C)NC(C)C2)c(F)cc2c(=O)c(C(=O)O)cn(C3CC3)c12 (centres undefined) | 0.05 (≈ 0.128 µM) | 0.1 (≈ 0.257 µM) | 0.1 (≈ 0.257 µM) | 0.2 (≈ 0.514 µM) | 0.8 (≈ 2.05 µM) | 3.1 (≈ 7.96 µM) | 0.1 (≈ 0.257 µM) | 0.05 (≈ 0.128 µM) | 0.1 (≈ 0.257 µM) | 0.1 (≈ 0.257 µM) | 0.2 (≈ 0.514 µM) | 0.8 (≈ 2.05 µM) | 3.1 (≈ 7.96 µM) | 0.4 (≈ 1.03 µM) | 0.8 (≈ 2.05 µM) |  | 0.4 (≈ 1.03 µM) | > 100 | 100 |  |

From ChEMBL document CHEMBL1128719, “The synthesis, structure-activity, and structure-side effect relationships of a series of 8-alkoxy- and 5-amino-8-alkoxyquinolone antibacterial agents” (J Med Chem, 1995)
